Test results taken from ChEMBL document CHEMBL1140880, “Arylphthalazines as potent, and orally bioavailable inhibitors of VEGFR-2” (Bioorg Med Chem, 2009).
pEC50, pIC50: −log10 of the molar value. Values after ≈ are worked out from the molar mass of the structure shown. One block for each molecule: values may come before it.

How the values were obtained:
HUVEC = assay: Inhibition of VEGF-stimulated HUVEC cell proliferation treated before 2 hrs of VEGF challenge assessed after 3 days by [3H]thymidine incorporation assay; format: functional; details: Homo sapiens, read-out: ED50 (the source's name)
Method in brief: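 HUVEC seeded at 1 × 10^4 cells/well in EGM and allowed to adhere ≥4 h. Cells then quiesced 72 h in medium lacking EGF, VEGF and FGF with 1% FBS. Compound added for 2 h (0.1% DMSO), then stimulation with VEGF-165 (5 ng/well) for 3 days.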

[1] = molecular target: T1, Vascular endothelial growth factor receptor 2 (Homo sapiens, UniProt P35968); details: HEK293
Target sequence in this assay (P35968 whole entry, looked up): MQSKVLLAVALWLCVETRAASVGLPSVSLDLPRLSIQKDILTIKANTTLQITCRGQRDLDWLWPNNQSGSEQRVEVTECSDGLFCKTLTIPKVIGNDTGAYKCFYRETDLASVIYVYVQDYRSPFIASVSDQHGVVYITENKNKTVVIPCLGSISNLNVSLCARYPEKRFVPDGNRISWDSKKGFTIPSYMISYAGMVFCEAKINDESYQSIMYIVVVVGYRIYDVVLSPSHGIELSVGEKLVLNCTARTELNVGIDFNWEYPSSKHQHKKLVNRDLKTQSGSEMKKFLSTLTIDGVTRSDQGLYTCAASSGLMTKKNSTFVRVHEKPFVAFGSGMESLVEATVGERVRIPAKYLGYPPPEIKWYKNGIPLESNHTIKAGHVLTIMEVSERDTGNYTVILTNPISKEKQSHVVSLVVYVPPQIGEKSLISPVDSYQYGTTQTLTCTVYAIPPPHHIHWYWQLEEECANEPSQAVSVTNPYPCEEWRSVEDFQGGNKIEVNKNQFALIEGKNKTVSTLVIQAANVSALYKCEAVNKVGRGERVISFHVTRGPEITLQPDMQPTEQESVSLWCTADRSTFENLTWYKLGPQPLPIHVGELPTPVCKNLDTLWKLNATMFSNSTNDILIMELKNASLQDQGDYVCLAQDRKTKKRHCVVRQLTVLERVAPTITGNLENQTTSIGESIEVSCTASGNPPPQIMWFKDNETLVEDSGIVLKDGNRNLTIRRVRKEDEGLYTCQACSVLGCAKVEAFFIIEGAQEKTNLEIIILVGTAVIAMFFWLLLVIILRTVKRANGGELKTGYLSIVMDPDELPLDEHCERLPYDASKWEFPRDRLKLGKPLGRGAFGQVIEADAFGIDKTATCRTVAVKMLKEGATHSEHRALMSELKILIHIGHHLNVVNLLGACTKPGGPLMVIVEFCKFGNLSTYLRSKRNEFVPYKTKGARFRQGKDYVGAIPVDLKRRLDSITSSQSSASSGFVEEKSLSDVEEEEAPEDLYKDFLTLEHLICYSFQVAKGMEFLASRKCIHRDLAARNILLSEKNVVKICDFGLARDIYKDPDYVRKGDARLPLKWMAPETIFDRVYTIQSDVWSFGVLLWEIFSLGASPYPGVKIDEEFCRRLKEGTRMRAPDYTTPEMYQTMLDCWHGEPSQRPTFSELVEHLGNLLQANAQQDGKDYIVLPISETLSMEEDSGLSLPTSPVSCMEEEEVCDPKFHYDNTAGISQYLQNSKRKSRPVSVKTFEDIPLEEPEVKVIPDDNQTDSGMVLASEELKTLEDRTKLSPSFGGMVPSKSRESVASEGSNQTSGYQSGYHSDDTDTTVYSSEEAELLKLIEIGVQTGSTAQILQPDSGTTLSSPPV

[2] = molecular target: T1, Vascular endothelial growth factor receptor 2; assay: Inhibition of VEGFR2 by HTRF method
Target sequence in this assay (P35968 whole entry): as the sequence (P35968 whole entry, looked up) above

[3] = molecular target: Vascular endothelial growth factor receptor 3 (Homo sapiens) (UniProt P35916); assay: Inhibition of VEGFR3 at 10 uM
Sequence of Vascular endothelial growth factor receptor 3 (Homo sapiens) (P35916 whole entry): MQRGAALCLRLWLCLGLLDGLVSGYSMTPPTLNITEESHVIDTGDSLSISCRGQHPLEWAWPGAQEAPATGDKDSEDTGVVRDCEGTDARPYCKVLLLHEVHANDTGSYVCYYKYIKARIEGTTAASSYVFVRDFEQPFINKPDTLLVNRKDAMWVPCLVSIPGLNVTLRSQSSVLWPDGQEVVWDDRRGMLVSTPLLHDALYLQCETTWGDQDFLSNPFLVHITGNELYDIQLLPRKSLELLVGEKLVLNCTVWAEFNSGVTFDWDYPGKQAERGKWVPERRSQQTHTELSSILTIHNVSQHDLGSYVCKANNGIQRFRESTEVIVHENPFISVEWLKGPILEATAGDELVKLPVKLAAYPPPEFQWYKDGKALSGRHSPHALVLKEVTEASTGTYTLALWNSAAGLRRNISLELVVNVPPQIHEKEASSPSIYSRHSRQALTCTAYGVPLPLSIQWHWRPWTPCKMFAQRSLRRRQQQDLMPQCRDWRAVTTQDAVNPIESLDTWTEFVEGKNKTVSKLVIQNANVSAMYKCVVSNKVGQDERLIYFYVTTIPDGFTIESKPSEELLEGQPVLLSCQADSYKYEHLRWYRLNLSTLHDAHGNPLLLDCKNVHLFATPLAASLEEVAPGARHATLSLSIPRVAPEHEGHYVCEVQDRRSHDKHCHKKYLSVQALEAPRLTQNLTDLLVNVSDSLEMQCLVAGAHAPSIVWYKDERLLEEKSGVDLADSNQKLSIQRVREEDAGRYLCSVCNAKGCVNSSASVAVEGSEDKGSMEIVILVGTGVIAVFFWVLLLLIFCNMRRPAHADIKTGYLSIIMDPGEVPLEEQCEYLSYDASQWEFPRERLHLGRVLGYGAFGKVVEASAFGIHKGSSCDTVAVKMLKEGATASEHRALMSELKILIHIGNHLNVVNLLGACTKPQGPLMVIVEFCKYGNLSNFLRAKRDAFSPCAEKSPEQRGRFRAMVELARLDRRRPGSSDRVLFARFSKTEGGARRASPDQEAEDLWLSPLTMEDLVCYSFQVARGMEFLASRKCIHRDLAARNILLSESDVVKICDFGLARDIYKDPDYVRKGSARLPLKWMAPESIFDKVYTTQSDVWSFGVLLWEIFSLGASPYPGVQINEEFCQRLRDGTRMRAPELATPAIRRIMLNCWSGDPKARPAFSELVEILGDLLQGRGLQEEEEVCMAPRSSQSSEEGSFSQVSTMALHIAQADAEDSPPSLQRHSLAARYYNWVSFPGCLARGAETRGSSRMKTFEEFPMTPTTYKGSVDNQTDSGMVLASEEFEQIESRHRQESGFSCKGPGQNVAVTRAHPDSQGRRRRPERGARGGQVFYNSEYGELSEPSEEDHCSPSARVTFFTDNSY

[4] = molecular target: Fibroblast growth factor receptor 1 (Homo sapiens) (UniProt P11362); assay: Inhibition of FGFR1 at 10 uM
Sequence of Fibroblast growth factor receptor 1 (Homo sapiens) (P11362 22-822 limits assumed): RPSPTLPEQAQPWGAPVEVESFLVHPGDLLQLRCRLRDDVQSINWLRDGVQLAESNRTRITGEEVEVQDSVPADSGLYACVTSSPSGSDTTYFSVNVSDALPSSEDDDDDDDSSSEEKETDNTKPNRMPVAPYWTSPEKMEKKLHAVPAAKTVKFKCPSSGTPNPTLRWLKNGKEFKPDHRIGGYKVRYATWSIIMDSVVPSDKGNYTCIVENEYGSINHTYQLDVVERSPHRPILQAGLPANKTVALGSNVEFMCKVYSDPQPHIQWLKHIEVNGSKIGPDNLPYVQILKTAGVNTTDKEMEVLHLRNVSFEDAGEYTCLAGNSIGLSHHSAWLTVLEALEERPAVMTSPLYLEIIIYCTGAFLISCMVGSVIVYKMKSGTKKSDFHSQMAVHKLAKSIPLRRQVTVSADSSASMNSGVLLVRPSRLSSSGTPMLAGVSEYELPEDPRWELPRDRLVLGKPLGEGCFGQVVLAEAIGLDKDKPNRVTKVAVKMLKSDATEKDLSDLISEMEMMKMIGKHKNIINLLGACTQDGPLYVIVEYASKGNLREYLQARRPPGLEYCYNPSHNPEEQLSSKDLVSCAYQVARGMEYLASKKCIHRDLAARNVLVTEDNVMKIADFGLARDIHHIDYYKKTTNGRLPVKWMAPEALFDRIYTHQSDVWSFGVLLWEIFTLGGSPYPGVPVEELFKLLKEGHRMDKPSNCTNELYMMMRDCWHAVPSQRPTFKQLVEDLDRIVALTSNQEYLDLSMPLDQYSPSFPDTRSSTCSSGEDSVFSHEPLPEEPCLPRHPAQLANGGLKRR

[5] = molecular target: Sodium-dependent dopamine transporter (Homo sapiens) (UniProt Q01959); assay: Inhibition of dopamine transporter at 10 uM
Sequence of Sodium-dependent dopamine transporter (Homo sapiens) (Q01959 whole entry): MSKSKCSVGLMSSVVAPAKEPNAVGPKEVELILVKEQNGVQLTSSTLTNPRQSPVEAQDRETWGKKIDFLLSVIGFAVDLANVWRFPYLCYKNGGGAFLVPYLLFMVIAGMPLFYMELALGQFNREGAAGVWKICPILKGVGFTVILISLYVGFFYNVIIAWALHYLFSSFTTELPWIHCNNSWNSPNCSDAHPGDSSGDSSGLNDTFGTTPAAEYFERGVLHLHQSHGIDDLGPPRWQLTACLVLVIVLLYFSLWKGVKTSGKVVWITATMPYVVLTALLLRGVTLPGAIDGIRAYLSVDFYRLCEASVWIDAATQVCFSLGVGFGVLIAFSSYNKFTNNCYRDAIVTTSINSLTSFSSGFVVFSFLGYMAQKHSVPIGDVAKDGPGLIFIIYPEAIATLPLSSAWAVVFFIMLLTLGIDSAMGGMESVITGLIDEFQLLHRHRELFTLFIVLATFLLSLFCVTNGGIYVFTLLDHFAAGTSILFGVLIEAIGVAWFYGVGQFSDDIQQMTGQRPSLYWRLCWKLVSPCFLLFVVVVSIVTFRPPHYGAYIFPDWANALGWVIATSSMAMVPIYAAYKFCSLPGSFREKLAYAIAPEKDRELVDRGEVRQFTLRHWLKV

[6] = Inhibition of adenosine receptor at 10 uM
[7] = molecular target: Histamine H2 receptor (Homo sapiens) (UniProt P25021); assay: Inhibition of histamine H2 receptor at 10 uM
Sequence of Histamine H2 receptor (Homo sapiens) (P25021 whole entry): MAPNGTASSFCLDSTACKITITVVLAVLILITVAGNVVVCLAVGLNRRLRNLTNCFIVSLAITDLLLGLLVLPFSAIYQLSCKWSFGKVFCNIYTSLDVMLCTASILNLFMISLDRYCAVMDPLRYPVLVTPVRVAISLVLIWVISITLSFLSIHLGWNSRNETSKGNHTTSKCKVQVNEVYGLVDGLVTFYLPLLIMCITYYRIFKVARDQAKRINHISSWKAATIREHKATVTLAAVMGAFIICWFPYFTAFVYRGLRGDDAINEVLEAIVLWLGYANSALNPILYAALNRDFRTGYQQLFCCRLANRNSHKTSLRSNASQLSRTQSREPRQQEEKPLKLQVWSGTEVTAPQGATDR

[8] = molecular target: Voltage-gated inwardly rectifying potassium channel KCNH2 (Homo sapiens, UniProt Q12809); assay: Inhibition of human ERG; details: read-out: ED50 (the source's name)
Cytochrome P450 3A4 = Cytochrome P450 3A4 (Homo sapiens, UniProt P08684); assay: Inhibition of CYP3A4; format: ADME
Sequence of Cytochrome P450 3A4 (P08684 whole entry): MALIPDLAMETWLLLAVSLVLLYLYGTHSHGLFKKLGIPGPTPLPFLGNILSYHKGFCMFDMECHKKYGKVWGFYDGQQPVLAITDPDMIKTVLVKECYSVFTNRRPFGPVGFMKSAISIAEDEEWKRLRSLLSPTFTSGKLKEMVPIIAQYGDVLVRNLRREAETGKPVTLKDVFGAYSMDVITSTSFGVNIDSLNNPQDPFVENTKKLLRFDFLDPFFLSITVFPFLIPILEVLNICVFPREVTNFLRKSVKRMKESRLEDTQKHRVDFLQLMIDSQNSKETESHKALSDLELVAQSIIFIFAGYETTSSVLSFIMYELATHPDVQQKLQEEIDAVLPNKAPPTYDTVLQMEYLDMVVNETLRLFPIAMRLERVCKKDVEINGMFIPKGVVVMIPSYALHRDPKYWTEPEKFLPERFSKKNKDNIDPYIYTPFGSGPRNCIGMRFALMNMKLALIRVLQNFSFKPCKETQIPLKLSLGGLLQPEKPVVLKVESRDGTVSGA

[9] = Solubility in deionized water; format: physicochemical
[10] = Drug level in po dosed CD1 mouse administered as 5% phosal solution after 1 hr; format: ADME, organism-based; details: in vivo, read-out: Drug uptake
Method in brief: (§1)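 Preliminary exposure study in female CD-1 mice dosed by oral route; vehicles included 5% phosal solution. Plasma analysed for compound at 1-h and 4-h timepoints.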

[11] = Drug level in po dosed CD1 mouse administered as 5% phosal solution after 4 hrs; format: ADME, organism-based; details: in vivo, read-out: Drug uptake; method in brief: as §1
[12] = Cmax in CD1 mouse at 30 mg/kg administered as 5% phosal solution after 24 hrs; format: ADME, organism-based; set-up: dose 30 mg/kg; details: in vivo
Method in brief: (§2)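 Female CD-1 mice (n = 3) given 30 mg/kg orally in 5% phosal solution (dihydrochloride salt; target ca. 3 mg/mL, dosed at 10 mL/kg).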

[13] = AUC (0 to 24 hrs) in CD1 mouse at 30 mg/kg administered as 5% phosal solution; format: ADME, organism-based; set-up: time < 24 hr, dose 30 mg/kg; details: plasma; method in brief: as §2

Compound: CC(C)(C)c1ccc(Nc2nnc(-c3ccc(C(N)=O)cc3)c3ccccc23)cc1
- pEC50 (HUVEC): 6.60

Compound: COc1cc2c(Oc3ccc4[nH]c(C)cc4c3F)ncnc2cc1OCCCN1CCCC1 [CEDIRANIB]
- pEC50 (HUVEC): 7.92

Compound: NC(=O)c1ccc(-c2nnc(Nc3ccc(Oc4ccccc4)cc3)c3ccccc23)cc1
- pIC50 [2]: < 5.00

Compound: CNS(=O)(=O)c1ccc(Nc2nnc(-c3ccc(C(N)=O)cc3)c3ccccc23)cc1
- pIC50 [2]: < 5.00

Compound: COc1cc2/c(=N/c3ccc(Br)cc3F)nc[nH]c2cc1OCC1CCN(C)CC1 [VANDETANIB]
- pEC50 (HUVEC): 6.55

The next lines start with results.

- ED50 [1]: > 10 µM
Compound: COc1ccc(Nc2nnc(-c3ccc(C(N)=O)cc3)c3ccccc23)cc1

- inhibition [3]: 33%
- inhibition [4]: 38%
- inhibition [5]: 77%
- inhibition [6]: 65%
- inhibition [7]: 54%
- Activity (Cytochrome P450 3A4): Not Active
- solubility [9]: 1000 µg/mL (≈ 2610 µM)
- concentration at 1 h [10]: 22.7 µM
- concentration at 4 h [11]: 18.8 µM
- Cmax [12]: 25.9 µM
- AUC(0-t) at 24 h [13]: 891 µM·h
- ED50 [1]: 0.01 µM
Compound: Clc1ccc(Nc2nnc(-c3cccc4cnccc34)c3ccccc23)cc1
- pIC50 [8]: 5.52
- pEC50 (HUVEC): 6.68
